# Data taken from ChEMBL document CHEMBL4371094, “Secondary Metabolites from the Fungus Dictyosporium sp. and Their MALT1 Inhibitory Activities” (J Nat Prod, 2019).
# pIC50: −log10 of the molar value. Calls of active or inactive are those of the source. No cut-off for these calls is given here.
# Target: T1, Mucosa-associated lymphoid tissue lymphoma translocation protein 1 (Homo sapiens, UniProt Q9UDY8)
# T1 sequence (Q9UDY8 whole entry): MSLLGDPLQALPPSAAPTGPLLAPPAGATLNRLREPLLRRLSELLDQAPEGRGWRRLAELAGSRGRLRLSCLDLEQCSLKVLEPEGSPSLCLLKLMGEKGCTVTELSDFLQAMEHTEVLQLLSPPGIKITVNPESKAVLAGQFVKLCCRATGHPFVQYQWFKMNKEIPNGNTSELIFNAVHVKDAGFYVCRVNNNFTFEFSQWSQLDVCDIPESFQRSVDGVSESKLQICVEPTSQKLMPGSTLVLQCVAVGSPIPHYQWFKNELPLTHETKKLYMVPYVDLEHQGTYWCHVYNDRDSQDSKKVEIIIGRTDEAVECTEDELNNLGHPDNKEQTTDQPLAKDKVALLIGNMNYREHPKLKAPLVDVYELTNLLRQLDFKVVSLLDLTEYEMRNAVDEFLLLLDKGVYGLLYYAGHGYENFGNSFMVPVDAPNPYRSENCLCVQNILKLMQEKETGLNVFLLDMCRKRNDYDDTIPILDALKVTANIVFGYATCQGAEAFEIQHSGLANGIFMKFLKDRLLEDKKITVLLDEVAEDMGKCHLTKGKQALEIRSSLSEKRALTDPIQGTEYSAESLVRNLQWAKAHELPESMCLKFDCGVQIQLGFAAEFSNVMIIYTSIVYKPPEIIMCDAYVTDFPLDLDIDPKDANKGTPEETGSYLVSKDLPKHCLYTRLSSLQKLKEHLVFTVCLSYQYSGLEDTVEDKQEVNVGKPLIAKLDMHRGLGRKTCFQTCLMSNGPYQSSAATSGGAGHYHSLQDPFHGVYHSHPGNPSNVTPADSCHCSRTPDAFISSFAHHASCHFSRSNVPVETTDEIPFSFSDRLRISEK
# Test: Inhibition of full-length human GST-tagged MALT1 isoform A (824 residues) expressed in Escherichia coli using Ac-LRSR-MCA as substrate after 1 hr by fluorescence assay
# Summary of the method: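 Recombinant MALT1-GST, 25 nM final, in buffer of 50 mM Tris HCl pH 7.5, 0.05% CHAPS, 1 mM DTT, 0.1 mM EGTA, 0.8 M sodium citrate. Started by adding 150 μM Ac-LRSR-MCA with compound (0−250 μM). 37 °C for 1 h, quenched with equal volume 0.2% SDS, AMC fluorescence read at ex 342/em 441 nm in quadruplicate. Prequenched background subtracted, normalized to vehicle control.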
row,pIC50,SMILES
1,4.49,COC(=O)C1=CC(C)=COc2oc3cccc(O)c3c(=O)c21
2,7.80,CC(C)[C@H](NC(=O)OCc1ccccc1)C(=O)N[C@@H](CCCNC(=N)N)C(=O)N1CCC[C@H]1C(=O)N[C@@H](CCCNC(=N)N)C(=O)CF
3,4.29,COC(=O)C1=CC=COc2oc3cc(C)cc(O)c3c(=O)c21

# Target: T2, Mucosa-associated lymphoid tissue lymphoma translocation protein 1 (Homo sapiens) (UniProt Q9UDY8)
# T2 sequence (whole entry): T1 sequence (Q9UDY8 whole entry)
# Test: Inhibition of full-length human GST-tagged MALT1 isoform A (824 residues) expressed in Escherichia coli at >100 uM in presence of AMC after 1 hr by fluorescence assay
row,inhibition,SMILES
1,Active,COC(=O)C1=CC(C)=COc2oc3cccc(O)c3c(=O)c21
2,Active,COC(=O)C1=CC=COc2oc3cc(C)cc(O)c3c(=O)c21

# Target: T2, Mucosa-associated lymphoid tissue lymphoma translocation protein 1 (Homo sapiens)
# Test: Inhibition of full-length human GST-tagged MALT1 isoform A (824 residues) expressed in Escherichia coli at 100 uM using Ac-LRSR-MCA as substrate after 1 hr by fluorescence assay
row,SMILES,inhibition
1,CCc1c(OC)cc2c(c1O)C(=O)CC[C@@H]2O,inactive
2,COc1cc2c(c(O)c1[C@H](C)O)C(=O)CC[C@@H]2O,inactive
3,CCc1c(OC)cc2c(c1O)C(=O)CC[C@@]21C[C@@H](O)C(=O)O1,inactive
4,COc1c(C)cc(O)c2c1[C@H](O)[C@]1(C(=O)C(CC=C(C)C)=CC[C@H]1O)C2=O,inactive

# Results, then the compound that gave them:
row,inhibition,SMILES
1,inactive,COC(=O)c1cc(C)c(O)c2oc3cccc(O)c3c(=O)c12
2,inactive,Cc1cc([C@@H]2C[C@H](O)C(=O)O2)c2c(=O)c3c(O)cccc3oc2c1
3,inactive,Cc1cc(CO)c2c(=O)c3c(O)cccc3oc2c1
4,inactive,COC(=O)c1cccc2oc3cc(C)cc(O)c3c(=O)c12
5,inactive,COC(=O)c1cc(O)cc2oc3cc(C)cc(O)c3c(=O)c12
